Source: ChEMBL document CHEMBL1143293, “5-Substituted pyrido[2,3-d]pyrimidine, an inhibitor against three receptor tyrosine kinases” (Bioorg Med Chem Lett, 2009)
Activity calls are given as the source filed them. No cut-off for these calls is given here.

What was measured:
HUVEC [1] = experiment: Inhibition of rhFGF2-induced HUVEC proliferation; type: functional, cell-based; conditions: Homo sapiens; for minimal effective concentration: read-out: MEC
Summary of the method: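 HUVEC proliferation was induced with recombinant human FGF-2 in the presence of compound. Inhibition was reported as IC50 (μM) and as the minimum effective concentration.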

HUVEC [2] = experiment: Cytotoxicity against HUVEC cells; type: cell-based; conditions: human
Summary of the method: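 Cytotoxicity was taken from HUVEC proliferation run without rhFGF-2 stimulation, and the value was reported as the minimum cytotoxic concentration.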

[3] = target: Platelet-derived growth factor receptor beta (Homo sapiens, UniProt P09619); experiment: Inhibition of PDGFRbeta
Sequence of Platelet-derived growth factor receptor beta (P09619 whole entry): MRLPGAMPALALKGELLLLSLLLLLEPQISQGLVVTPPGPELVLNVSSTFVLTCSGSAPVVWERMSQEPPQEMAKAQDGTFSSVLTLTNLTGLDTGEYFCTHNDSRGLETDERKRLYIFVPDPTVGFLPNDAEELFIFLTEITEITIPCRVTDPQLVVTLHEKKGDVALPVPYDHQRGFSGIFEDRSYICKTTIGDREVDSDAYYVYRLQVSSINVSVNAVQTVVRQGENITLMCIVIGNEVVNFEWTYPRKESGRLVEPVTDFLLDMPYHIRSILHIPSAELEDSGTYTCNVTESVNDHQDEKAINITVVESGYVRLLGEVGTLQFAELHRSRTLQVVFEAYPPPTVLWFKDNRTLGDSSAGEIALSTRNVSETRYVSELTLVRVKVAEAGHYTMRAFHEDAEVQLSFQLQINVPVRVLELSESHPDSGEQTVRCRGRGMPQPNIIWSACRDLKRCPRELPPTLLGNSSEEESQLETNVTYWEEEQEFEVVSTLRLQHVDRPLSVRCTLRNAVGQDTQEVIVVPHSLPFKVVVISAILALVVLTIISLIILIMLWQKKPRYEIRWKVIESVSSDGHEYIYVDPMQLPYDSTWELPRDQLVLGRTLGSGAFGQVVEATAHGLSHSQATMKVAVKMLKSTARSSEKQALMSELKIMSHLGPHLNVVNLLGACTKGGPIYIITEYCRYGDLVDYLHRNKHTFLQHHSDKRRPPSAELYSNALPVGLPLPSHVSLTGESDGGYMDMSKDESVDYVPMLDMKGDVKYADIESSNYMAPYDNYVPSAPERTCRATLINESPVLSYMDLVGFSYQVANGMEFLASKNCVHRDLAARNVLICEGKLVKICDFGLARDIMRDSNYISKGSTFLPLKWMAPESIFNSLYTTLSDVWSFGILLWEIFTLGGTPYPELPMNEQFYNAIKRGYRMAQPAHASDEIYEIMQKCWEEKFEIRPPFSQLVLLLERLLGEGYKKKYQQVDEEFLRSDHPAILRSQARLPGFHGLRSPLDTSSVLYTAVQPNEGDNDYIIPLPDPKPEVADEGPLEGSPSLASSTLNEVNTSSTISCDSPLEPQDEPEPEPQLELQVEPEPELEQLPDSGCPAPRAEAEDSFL

[4] = target: Fibroblast growth factor receptor 1 (Homo sapiens, UniProt P11362); experiment: Inhibition of human FGFR1 expressed in insect cells by HTRF method
Sequence of Fibroblast growth factor receptor 1 (P11362 whole entry): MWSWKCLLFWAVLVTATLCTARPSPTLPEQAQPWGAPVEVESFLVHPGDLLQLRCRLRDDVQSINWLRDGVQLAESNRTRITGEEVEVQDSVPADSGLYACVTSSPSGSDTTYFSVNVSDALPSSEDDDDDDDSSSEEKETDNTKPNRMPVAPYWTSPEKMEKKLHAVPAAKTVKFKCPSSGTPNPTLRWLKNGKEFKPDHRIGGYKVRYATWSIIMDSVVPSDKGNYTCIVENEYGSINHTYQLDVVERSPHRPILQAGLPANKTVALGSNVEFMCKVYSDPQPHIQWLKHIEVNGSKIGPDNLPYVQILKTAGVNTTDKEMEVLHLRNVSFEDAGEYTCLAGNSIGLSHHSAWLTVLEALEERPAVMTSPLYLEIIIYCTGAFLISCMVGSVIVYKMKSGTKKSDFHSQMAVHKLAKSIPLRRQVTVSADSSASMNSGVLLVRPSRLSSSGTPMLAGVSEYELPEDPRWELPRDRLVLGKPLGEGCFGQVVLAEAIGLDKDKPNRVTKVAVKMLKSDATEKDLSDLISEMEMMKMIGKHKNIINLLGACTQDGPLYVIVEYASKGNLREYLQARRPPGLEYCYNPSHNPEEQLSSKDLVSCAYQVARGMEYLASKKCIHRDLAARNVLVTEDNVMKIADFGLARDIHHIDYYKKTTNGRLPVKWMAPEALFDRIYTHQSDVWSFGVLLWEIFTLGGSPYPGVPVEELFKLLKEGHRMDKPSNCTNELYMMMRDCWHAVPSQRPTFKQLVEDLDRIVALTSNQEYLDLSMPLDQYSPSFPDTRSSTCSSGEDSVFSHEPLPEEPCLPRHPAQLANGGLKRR

[5] = target: Vascular endothelial growth factor receptor 2 (Homo sapiens, UniProt P35968); experiment: Inhibition of VEGFR2
Sequence of Vascular endothelial growth factor receptor 2 (P35968 whole entry): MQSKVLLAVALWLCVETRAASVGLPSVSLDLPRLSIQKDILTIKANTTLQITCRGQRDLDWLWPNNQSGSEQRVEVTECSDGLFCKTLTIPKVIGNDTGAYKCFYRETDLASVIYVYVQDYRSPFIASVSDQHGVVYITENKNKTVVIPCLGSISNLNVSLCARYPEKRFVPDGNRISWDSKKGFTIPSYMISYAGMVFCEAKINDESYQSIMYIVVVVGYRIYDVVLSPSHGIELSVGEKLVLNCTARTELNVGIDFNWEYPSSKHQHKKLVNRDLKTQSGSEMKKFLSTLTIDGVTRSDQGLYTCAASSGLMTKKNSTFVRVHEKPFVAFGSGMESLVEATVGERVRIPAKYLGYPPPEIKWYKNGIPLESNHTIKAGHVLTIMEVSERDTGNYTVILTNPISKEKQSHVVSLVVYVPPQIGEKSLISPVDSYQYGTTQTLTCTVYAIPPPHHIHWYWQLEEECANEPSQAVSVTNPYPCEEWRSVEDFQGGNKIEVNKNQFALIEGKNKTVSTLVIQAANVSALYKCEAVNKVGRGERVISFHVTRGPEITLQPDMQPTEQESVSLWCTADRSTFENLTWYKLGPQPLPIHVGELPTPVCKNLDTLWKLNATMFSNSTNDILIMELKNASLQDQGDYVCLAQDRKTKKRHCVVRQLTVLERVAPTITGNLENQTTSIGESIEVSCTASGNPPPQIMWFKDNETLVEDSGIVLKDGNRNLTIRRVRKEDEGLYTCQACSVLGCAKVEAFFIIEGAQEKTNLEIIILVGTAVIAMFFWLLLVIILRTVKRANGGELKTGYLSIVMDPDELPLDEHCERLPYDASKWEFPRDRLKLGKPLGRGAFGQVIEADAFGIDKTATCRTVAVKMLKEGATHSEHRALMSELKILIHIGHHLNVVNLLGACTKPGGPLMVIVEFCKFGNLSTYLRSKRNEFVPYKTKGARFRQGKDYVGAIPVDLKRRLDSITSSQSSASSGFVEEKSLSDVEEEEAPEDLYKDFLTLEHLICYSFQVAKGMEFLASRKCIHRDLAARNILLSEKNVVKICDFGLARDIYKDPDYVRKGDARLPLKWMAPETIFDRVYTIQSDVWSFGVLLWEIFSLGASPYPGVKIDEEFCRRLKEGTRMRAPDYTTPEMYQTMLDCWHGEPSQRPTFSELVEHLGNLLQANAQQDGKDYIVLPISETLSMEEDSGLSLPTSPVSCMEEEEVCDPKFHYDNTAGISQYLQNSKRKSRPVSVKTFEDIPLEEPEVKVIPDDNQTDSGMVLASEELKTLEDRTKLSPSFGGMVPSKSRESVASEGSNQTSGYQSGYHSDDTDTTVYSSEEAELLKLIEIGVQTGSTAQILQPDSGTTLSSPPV

[6] = target: RAC-alpha serine/threonine-protein kinase (Homo sapiens) (UniProt P31749); experiment: Inhibition of recombinant human FGF2-induced AKT phosphorylation in HUVEC cells by Western blot; type: cell-based
Sequence of RAC-alpha serine/threonine-protein kinase (Homo sapiens) (P31749 whole entry): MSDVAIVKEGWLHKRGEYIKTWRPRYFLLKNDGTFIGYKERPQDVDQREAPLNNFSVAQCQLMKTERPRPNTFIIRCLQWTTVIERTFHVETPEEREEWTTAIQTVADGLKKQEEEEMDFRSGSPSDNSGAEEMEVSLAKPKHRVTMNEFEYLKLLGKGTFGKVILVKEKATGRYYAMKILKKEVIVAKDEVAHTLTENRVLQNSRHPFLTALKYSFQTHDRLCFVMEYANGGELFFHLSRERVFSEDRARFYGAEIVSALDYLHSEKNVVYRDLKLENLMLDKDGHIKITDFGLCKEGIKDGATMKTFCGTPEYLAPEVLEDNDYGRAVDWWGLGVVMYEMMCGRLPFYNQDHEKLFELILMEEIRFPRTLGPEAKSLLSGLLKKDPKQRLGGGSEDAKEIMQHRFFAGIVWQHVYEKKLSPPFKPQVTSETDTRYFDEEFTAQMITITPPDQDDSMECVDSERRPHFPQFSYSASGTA

HUVEC [7] = experiment: Inhibition of recombinant human FGF2-induced ERK phosphorylation in HUVEC cells by Western blot; type: cell-based
[8] = target: c-Jun N-terminal kinase, JNK (Homo sapiens) (UniProt P45983+P53779+P45984); experiment: Inhibition of recombinant human FGF2-induced JNK phosphorylation in HUVEC cells by Western blot; type: cell-based
HUVEC [9] = experiment: Antiangiogenic activity in HUVEC cells assessed incomplete narrow tube formation after 4 hrs by tube formation assay; type: functional, cell-based; conditions: Homo sapiens
Summary of the method: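 HUVEC seeded onto wells coated with Matrigel, with compound present at 1, 3, 10 and 25 μM; FGF-2-stimulated and untreated controls included. After 4 h at 37 °C, cultures were fixed with glutaraldehyde and the length of the capillary-like tubes was measured. Data are means + SD of four wells from a representative experiment.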

[10] = target: Epidermal growth factor receptor (Homo sapiens, UniProt P00533)
Sequence of Epidermal growth factor receptor (P00533 whole entry): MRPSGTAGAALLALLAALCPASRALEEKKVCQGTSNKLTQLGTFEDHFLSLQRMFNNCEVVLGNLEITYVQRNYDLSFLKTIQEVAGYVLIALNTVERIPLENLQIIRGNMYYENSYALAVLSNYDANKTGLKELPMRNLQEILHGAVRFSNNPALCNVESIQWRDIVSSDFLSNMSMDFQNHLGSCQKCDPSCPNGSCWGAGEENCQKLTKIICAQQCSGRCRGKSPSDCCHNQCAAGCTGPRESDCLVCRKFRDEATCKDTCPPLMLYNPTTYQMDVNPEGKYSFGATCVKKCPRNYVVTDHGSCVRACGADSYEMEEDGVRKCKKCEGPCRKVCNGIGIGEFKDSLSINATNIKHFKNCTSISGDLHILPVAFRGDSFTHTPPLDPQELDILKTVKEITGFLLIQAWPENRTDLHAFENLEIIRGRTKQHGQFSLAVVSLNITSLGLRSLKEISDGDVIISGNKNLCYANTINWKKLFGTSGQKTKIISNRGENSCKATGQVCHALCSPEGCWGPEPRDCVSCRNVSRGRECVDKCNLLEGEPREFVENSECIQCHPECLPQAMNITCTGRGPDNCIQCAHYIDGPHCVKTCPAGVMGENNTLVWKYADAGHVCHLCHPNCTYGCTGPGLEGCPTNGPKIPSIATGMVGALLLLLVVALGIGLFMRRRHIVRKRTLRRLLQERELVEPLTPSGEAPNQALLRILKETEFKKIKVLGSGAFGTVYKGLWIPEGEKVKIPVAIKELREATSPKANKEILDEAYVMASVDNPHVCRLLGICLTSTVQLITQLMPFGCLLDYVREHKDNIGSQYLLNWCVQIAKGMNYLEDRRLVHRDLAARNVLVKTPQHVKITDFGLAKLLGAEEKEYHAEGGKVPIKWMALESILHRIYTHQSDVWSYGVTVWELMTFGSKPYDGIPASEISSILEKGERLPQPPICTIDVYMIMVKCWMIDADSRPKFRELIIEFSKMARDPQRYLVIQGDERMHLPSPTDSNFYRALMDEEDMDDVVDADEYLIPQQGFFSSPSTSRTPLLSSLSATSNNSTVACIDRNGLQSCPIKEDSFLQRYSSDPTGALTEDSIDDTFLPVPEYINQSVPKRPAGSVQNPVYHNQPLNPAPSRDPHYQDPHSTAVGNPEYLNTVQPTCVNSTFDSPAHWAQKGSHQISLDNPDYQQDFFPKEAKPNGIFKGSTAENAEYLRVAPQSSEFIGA

Cc1[nH]c(/C=C2\C(=O)Nc3ccc(C(=O)NNc4ccc(C(F)(F)F)cc4)cc32)c(C)c1CCC(=O)O
minimal effective concentration (HUVEC [1]): 50 µM
Activity (HUVEC [2]): 50 µM

Cc1[nH]c(/C=C2\C(=O)Nc3ccccc32)c(C)c1CCC(=O)O [ORANTINIB]
IC50 [3]: 0.05 µM
IC50 (HUVEC [1]): > 50 µM
minimal effective concentration (HUVEC [1]): 10 µM

Cc1[nH]c(/C=C2\C(=O)Nc3ccc(C(=O)NNc4ccccc4[N+](=O)[O-])cc32)c(C)c1CCC(=O)O
minimal effective concentration (HUVEC [1]): 50 µM
Activity (HUVEC [2]): 50 µM

Cc1[nH]c(/C=C2\C(=O)Nc3ccc(C(=O)NNc4ccc(C#N)cc4)cc32)c(C)c1CCC(=O)O
minimal effective concentration (HUVEC [1]): > 50 µM
Activity (HUVEC [2]): 50 µM

Cc1[nH]c(/C=C2\C(=O)Nc3ccc(C(=O)NNc4ccccc4Cl)cc32)c(C)c1CCC(=O)O
minimal effective concentration (HUVEC [1]): 50 µM

Cc1[nH]c(/C=C2\C(=O)Nc3ccc(C(=O)NNc4ccccc4)cc32)c(C)c1CCC(=O)O
IC50 [4]: 0.1 µM
IC50 [5]: 0.07 µM
IC50 [3]: 0.04 µM
IC50 (HUVEC [1]): 27.4 µM
minimal effective concentration (HUVEC [1]): 10 µM
Activity (HUVEC [2]): 50 µM
Activity [6]: Active
Activity (HUVEC [7]): Active
Activity [8]: Active
Activity (HUVEC [9]): Dose-dependent effect
IC50 [10]: 3.48 µM

COc1cc(OC)cc(-c2ccc3c(c2)NC(=O)/C3=C\c2[nH]c(C)c(CCC(=O)O)c2C)c1
IC50 [4]: 0.52 µM
IC50 [5]: 0.93 µM
IC50 [3]: 0.78 µM
IC50 (HUVEC [1]): 18.2 µM
IC50 [10]: > 100 µM
